Assay outcomes deposited in PubChem BioAssay by several laboratories.
Sampled rows, rich in hits. Any-hit rate of the full collection: about 5.2%.
PfM18AAP inh: blocks P. falciparum M18 aspartyl aminopeptidase; recombinant PfM18AAP, H-Glu-NHMec fluorogenic cleavage; inhibition, % at 7.35 µM; 290,000 compounds, 1.2% hits; AID 1822;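 active means inhibition above the campaign mean inhibition over all tested compounds plus 3 SD, cut at about 28% in these data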;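 further: 0% = plate median of test compound wells and 100% = 2 mM ZnCl2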
HCV core dimer: blocks dimerization of HCV core protein; TR-FRET GST/Flag-core106 dimerization, 1536-well; inhibition, % at 5 µM; 300,000 compounds, 0.33% hits; AID 1899;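 active means inhibition above the mean of all tested compounds plus 3 SD, set per screening campaign, cut at about 45% in these data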
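assay system = GST-tagged and Flag-tagged HCV core protein residues 1-106 | controls = unlabelled core106 and no-GST-core106 wells | incubation = compound-protein-antibody incubation 4 h at 22.5 °C | probe or stimulus = Eu donor and XL665 acceptor anti-tag antibodies | read-out = % inhibition based on acceptor/donor emission ratio | signal = TR-FRET 671 and 617 nm emission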
HCV NS3 hel inh: blocks Hepatitis C virus NS3 helicase unwinding. NS3 helicase DNA unwinding, Cy5 molecular beacon fluorescence. inhibition, % at 10.9 µM. 290,000 compounds, 0.56% hits;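 active means inhibition above the mean of all tested compounds plus 3 SD, set per campaign, cut at about 35% in these data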;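 further: 0% = DMSO wells and 100% = thioflavine S control wells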
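Measured by: Cy5 fluorescence, 0 and 60 min reads / Assay system: NS3 helicase fragment of HCV / Control set: low DMSO, high thioflavine S at 110 µM / Times: 1 h reaction at 25 °C, ATP-initiated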
EBNA-1 inhibitor: blocks EBNA-1 binding to DNA. EBNA-1 DNA binding, fluorescence polarization. inhibition, % at 14.8 µM. 300,000 compounds, 0.34% hits. AID 1950; in the data active means inhibition above about 28%
ZTA counter: counter-screen for EBNA-1 inhibitors: inhibitors of Epstein-Barr virus ZTA; inhibition, % at 11 µM; 320,000 compounds, 0.15% hits; ZTA-DNA binding, fluorescence polarization; P03206; in the data active means inhibition above about 33%
Target sequence (P03206 whole entry, looked up): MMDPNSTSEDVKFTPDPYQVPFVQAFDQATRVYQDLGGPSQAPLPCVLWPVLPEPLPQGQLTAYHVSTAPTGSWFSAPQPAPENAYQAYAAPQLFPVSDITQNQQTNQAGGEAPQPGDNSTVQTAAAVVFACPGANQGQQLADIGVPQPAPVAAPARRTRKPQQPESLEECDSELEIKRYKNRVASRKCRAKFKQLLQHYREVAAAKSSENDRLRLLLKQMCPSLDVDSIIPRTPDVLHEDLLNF
ALR H2O2 inh: blocks human ALR sulfhydryl oxidase activity; purified ALR, DTT oxidation, H2O2 HRP-luminol luminescence; inhibition, % (no concentration beside the values); 290,000 compounds, 3.8% hits;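 active means mean replicate inhibition above about 79%, with every replicate also reaching it, limit read from the data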
Target sequence (P55789 whole entry, looked up): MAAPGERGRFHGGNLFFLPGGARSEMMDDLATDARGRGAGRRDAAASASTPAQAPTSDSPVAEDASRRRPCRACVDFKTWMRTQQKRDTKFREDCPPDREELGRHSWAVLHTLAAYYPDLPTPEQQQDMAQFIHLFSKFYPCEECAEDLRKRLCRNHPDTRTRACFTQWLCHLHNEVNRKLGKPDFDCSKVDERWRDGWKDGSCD
* marks the source's active call; other numbers are inactive results; ? = inconclusive; . = no result shown.

SMILES	PfM18AAP inh	HCV core dimer	HCV NS3 hel inh	EBNA-1 inhibitor	ZTA counter	ALR H2O2 inh
Cc1ccc2nc(-c3ccc(NS(C)(=O)=O)cc3)cc(-c3ccccc3)c2c1	5	-1	-26	-9	7	-4
CC(C)N(CCCNC(=O)Cn1c(=O)c2cccn2c2ccccc21)Cc1ccccc1	-5	12	-5	6	-6	-2
Nc1ccc(/C=C/C(=O)c2ccco2)cc1	-2	-3	-11	-2	-20	99*
Cc1c(OCC(=O)N[C@H](C(=O)O)c2ccccc2)ccc2c3c(c(=O)oc12)CCCC3	0	1	2	-11	4	70
CN(C)c1ccc2c3c(ccc(N(C)C)c13)C(=O)OC2	1	-4	18	7	3	80*
O=C(N/N=C/C=C/c1ccccc1)c1ccncc1	2	-7	-4	3	-8	-5
C[C@H](CO)N1C[C@H](C)[C@@H](CN(C)S(=O)(=O)c2cn(C)cn2)Oc2ccc(NC(=O)Cc3ccccc3)cc2C1=O	.	.	.	.	.	0
COc1ccc(CN2CCN(C(=O)c3cccs3)CC2)cc1Br	29*	-1	0	7	2	0
Cc1ccc(C(C)C)c(OCc2ccc(C(=O)N/N=C/c3ccc(O)c(O)c3)cc2)c1	18	14	9	-8	3	97*
COc1ccc(C2C3=C(CC(C)(C)CC3=O)Nc3cc4c(cc32)OCO4)cc1 (stereo not drawn)	3	-2	-4	6	18	?
CCC(C)NC(=O)c1ccc(Cl)c(S(=O)(=O)Nc2ccccc2N2CCOCC2)c1 (stereo not drawn)	.	.	.	.	-3	-4
Clc1ccc(CN2C3=NCCN3c3ccccc32)cc1Cl	4	-1	-28	3	-1	98*
CCOC(=O)N/N=C/c1ccc(N(CC)CC)cc1O	10	-22	0	-4	-4	99*
CN1CCN(S(=O)(=O)c2ccc(CNC(=O)c3ccccc3)s2)CC1	-4	-3	-19	1	-7	-1
CCOP(=O)(OCC)C1NC(=O)N(c2ccccc2)C1=O (stereo not drawn)	-7	4	1	9	-7	5
O=C1C(=Cc2cccn2-c2ccc(O)cc2)C(=O)c2ccccc21	6	61*	12	25	0	-9
COc1ccc(NC(=O)C=C(C)C)cc1Cl	6	4	5	10	8	6
CCOC(=O)c1ccc(-c2ccc(/C=N/NC(=O)Cc3nnc(N)s3)o2)cc1	29*	0	34	10	-8	-3
CC(C)[N+](C)(C)CC(O)CN(c1ccccc1)c1ccccc1 (stereo not drawn)	-1	-3	3	8	-9	98*
O=C(CN1CCCc2ccccc21)N/N=C/c1c(O)ccc2ccccc12	-2	12	-3	-8	5	-13
CCN1CCN(CCNC(=O)CSCc2nc(-c3ccc(OC)c(OC)c3)oc2C)CC1	2	-4	-3	-1	6	99*
CCN(CC)c1ccc(NC(=S)NC(=O)C2CCC2)cc1	15	7	-3	5	1	99*
O=C(c1ccc(NS(=O)(=O)c2ccc3[nH]c(=O)[nH]c3c2)cc1)N1CCN(c2ccccc2O)CC1	.	4	.	-5	15	98*
C=CCn1c(SCC(=O)Nc2ccccc2C)nc(O)cc1=O	6	-4	9	-11	-3	92*
COc1ccc(-c2cn[nH]c2N)c(OC)c1	3	-2	-8	-10	9	99*
SMILES	PfM18AAP inh	HCV core dimer	HCV NS3 hel inh	EBNA-1 inhibitor	ZTA counter	ALR H2O2 inh
CN(CCO)c1ccc(C(C(=O)c2ccccc2)c2ccc(N(C)CCO)cc2)cc1	.	-24	.	4	-10	91*
O=C(CCN1C(=O)c2ccccc2S1(=O)=O)N1CCN(c2ccc(F)cc2)CC1	.	-2	.	-14	-18	22
O=C(Nc1ccc(Cl)c(Cl)c1)C1CCCCC1	.	6	.	10	10	.
Cc1ccc(NC(=O)C2=C(C(=O)O)CCCC2)cc1Br	1	-4	-9	1	-21	11
Cc1ccc(S(=O)(=O)NC(=O)Nc2cc(C)no2)cc1	1	3	-6	-3	5	-10
CCCN1CCN(C(=S)NCc2ccc(Cl)cc2)CC1	-2	-3	-23	6	-7	1
COc1cccc(-c2nc(CS(=O)(=O)CC(=O)NC3CCCCCC3)c(C)o2)c1	2	-1	-7	-2	6	98*
CCCCN=c1scc(-c2ccc3c(c2)NC(=O)CO3)n1N=C1CCCC1	0	-1	-4	-1	2	11
CCOc1ccc(/C=N/NC(=O)c2cc(-c3ccco3)nc3ccccc23)cc1	4	24	34	2	5	14
Nc1nnnn1/N=C/c1ccc(O)cc1	1	-9	-3	-5	-14	96*
COC(=O)/C(=N\Nc1ccc(Cl)cc1)Sc1nnc(-c2ccc(OC)cc2)n1C	3	10	-7	1	16	95*
N#Cc1c(-c2ccccc2)nc(SCC(=O)Nc2nnc(C(F)(F)F)s2)[nH]c1=O	3	7	35	4	-17	15
CC(=O)N1CCN(S(=O)(=O)c2cccc(C(=O)Nc3cc(C(F)(F)F)ccc3N3CCOCC3)c2)CC1	3	-2	-5	4	8	-2
COC(=O)Cc1c(C)nc2nc(NCc3ccc(Cl)cc3)[nH]n2c1=O	0	6	-3	-8	-10	.
Cc1sc2nc(SCC(=O)NCc3ccco3)n(C)c(=O)c2c1C	5	-1	-3	0	6	-7
Fc1ccccc1Nc1nc2c(s1)CCc1ccccc1-2	42*	.	6	.	.	.
CCN(CC)c1ccc(Nc2nc(N3CCOCC3)c3ccccc3n2)cc1	-2	-17	-20	-13	-15	99*
CCOC(=O)N1CCN(C(=O)CSCc2nc(-c3ccccc3F)oc2C)CC1	0	3	-2	-9	-17	100*
CCc1nc(SCC(=O)Nc2ccc(C(=O)O)cc2)n[nH]1	-20	3	12	14	12	99*
CN(C(=O)CSc1nc(O)cc(=O)n1-c1ccccc1F)c1ccccc1	0	8	4	1	12	-1
COC(=O)c1ccc(C2/C(=C(\O)c3ccc(OC)c(C)c3)C(=O)C(=O)N2c2cc(C)on2)cc1 (stereo not drawn)	12	17	22	-6	0	10
O=C(O)CSc1nc2ccc(C(=O)c3ccccc3)cc2[nH]1	-1	.	35	.	.	51
CCC(=O)Nc1ccc(-c2csc(NNC(C)=O)n2)cc1	26	0	9	6	-8	99*
O=C(COc1ccc(F)c(Cl)c1)Nc1ccc(N2CCOCC2)cc1	.	.	.	.	.	8
O=C(CSc1cccc[n+]1[O-])Nc1ccc2c(c1)OCCO2	2	-1	0	-5	1	87*
